Screening results (PubChem BioAssay)
Hits are enriched below; roughly 3.3% of the tested compounds scored in any of these assays.
Cl transport mod: KCC2 cotransporter modulators, thallium flux, primary screen, cell-based, HEK293 KCC2, FluoZin-2 fluorescence, MLSMR; AID 1456, 2008; 190,000 compounds, 2.2% hits; B-score of Tl+ flux slope (higher = more flux/activation; lower = inhibition) at 10 µM; Solute carrier family 12 member 5 (Homo sapiens), Q9H2X9; KCC2 cells, thallium flux FluoZin-2 fluorescence;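 active means thallium flux slope and its plate-corrected score both differing from the plate sample mean at a set confidence after two filtering rounds, in either direction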;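 further: slope of fluorescence scaled to starting intensity during 10 to 20 s after thallium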
Target sequence (Q9H2X9 whole entry, looked up): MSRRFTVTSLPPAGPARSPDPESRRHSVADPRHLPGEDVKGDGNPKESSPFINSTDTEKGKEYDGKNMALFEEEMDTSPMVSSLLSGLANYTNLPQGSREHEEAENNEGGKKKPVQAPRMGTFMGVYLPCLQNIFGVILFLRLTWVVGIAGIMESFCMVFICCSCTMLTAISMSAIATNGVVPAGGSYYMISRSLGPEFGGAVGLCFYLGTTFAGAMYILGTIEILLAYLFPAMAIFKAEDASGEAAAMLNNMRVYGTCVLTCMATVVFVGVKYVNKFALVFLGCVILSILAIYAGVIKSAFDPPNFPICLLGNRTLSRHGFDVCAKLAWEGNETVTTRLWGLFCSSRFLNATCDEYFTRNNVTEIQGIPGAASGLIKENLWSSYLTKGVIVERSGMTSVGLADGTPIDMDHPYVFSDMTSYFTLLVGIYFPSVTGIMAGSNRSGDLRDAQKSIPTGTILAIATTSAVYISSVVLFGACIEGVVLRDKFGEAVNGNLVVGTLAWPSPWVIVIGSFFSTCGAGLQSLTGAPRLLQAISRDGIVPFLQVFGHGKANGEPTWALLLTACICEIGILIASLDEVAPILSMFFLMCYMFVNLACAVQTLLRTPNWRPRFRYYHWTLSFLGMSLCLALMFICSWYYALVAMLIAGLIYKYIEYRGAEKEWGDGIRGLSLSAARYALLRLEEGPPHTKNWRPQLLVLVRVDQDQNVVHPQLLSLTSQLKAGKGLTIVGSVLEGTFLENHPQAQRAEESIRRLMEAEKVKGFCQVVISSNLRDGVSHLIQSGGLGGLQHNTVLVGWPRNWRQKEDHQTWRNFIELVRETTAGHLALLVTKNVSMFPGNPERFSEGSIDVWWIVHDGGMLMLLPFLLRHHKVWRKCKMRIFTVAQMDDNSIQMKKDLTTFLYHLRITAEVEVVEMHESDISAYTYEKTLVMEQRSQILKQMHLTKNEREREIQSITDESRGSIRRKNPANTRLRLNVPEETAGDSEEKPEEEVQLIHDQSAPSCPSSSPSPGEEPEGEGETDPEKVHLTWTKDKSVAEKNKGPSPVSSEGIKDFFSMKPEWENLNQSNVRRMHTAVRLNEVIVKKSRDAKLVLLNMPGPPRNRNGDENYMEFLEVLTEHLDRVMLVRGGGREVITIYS
PMI activator: activators of human PMI, primary screen, biochemical, fluorescence intensity, near-Km mannose 6-phosphate; purified human PMI, coupled resazurin fluorescence, 20 min; active compounds read high; 1 = vehicle control, 0 substrate-free wells; activation factor at 20 µM; 190,000 compounds, 0.005% hits;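 active means activation factor of 2 or more at 20 µM, relative to plate controls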
ROMK mod: ROMK potassium channel modulators, primary screen, cell-based, thallium flux, MLSMR library | Tet-inducible ROMK, thallium flux fluorescence; actives lie on both sides | ATP-sensitive inward rectifier potassium channel 1 (Homo sapiens), P48048 | B-score at 10 µM | AID 1918, 2009 | 130,000 compounds, 2% hits;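 active means signal ratio slope over the read window, or its plate-corrected B-score, at least 3 SD from the plate mean, either direction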;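 further: B-score of the F/F0 ratio slope over 7 to 12 s after thallium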
ABCB1 block: ABCB1 efflux pump inhibitors, primary screen, cell-based, multiplex, flow cytometry, ABCG2 counter-screen; ATP-dependent translocase ABCB1 (Homo sapiens), P08183; CCRF-Adr cells, JC-1 efflux; inhibition, % at 6.6 µM; 190,000 compounds, 0.067% hits; AID 1326, 2008; in the data active means inhibition above about 40%;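 further: 0% = vehicle and 100% = reference inhibitor; higher value means more JC-1 retained so stronger ABCB1 efflux block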
ABCG2 inh: ABCG2 efflux pump inhibitors, primary screen, multiplex with ABCB1, IgMXP3 cells, flow cytometry; JC-1 efflux; inhibition, % at 6.6 µM; Broad substrate specificity ATP-binding cassette transporter ABCG2 (Homo sapiens), Q9UNQ0; 190,000 compounds, 0.1% hits;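 active means inhibition above 80%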;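 further: 0% = DMSO and 100% = nicardipine control wells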
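Measure – % inhibition of efflux relative to nicardipine and DMSO · Test system – ABCG2 IgMXP3 and barcoded ABCB1 CCRF-Adr cell mix · Control set – nicardipine as high control, DMSO as low control · Compound – one concentration, 6.6 µM final · Signal – flow cytometry of retained JC-1 fluorescence · Timing – 10 min exposure at 25 °C with rotation, no wash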
PMI act satM6P: human PMI activators, high substrate, primary screen, biochemical, fluorescence intensity, near-saturating mannose 6-phosphate; Mannose-6-phosphate isomerase (Homo sapiens), P34949; coupled PMI enzyme assay, resazurin fluorescence, 20 min; active compounds read high; 1 = untreated enzyme, 0 = substrate-free blank; activation factor at 20 µM; 190,000 compounds, 0.34% hits; AID 1216, 2008;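 active means activation factor of 2 or more at 20 µM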
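Material: human phosphomannose isomerase with PGI, G6PDH, diaphorase coupling enzymes / Reagent: Man-6-P substrate 1.0 mM / Dosing: single compound dose of 20 µM, 1% DMSO final / Incubation: enzyme reaction with compound 20 min at room temperature / Signal: resorufin fluorescence (Ex 544/Em 590 nm) from resazurin via diaphorase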
KCC2 secondary: KCC2 modulators in sodium-free buffer, confirmation, cell-based, HEK293 KCC2, thallium flux, secondary assay; shares compounds with Cl transport mod; FluoZin2 fluorescence; active compounds read high; normalised thallium flux (F/F0 slope) at 10 µM; 3,700 compounds, 15% hits; AID 1713, 2009;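 active means thallium flux slope above the same plate's solvent-only control mean plus 3 SD; inconclusive means the two replicate wells disagree; inactive means no significant difference from solvent-only control wells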
KCC2 bumet counter: thallium flux persisting under bumetanide in KCC2 cells, confirmation, counter-screen for KCC2 modulator project, cell-based, HEK293 KCC2, FluoZin2, secondary assay 3; shares compounds with Cl transport mod; HEK293-KCC2 + bumetanide/ouabain; active compounds read high; normalized thallium flux at 10 µM; 3,700 compounds, 49% hits; AID 1714, 2009;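 active means thallium entry rate above the same plate's blocked-transporter control wells by more than 3 SD; inconclusive means the two repeat wells disagree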;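 further: raw slope of fluorescence over initial fluorescence between 10 and 20 s after thallium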
KCC2 sec2: KCC2 modulators without ouabain present, confirmation, cell-based, HEK293 KCC2, thallium flux, FluoZin2, secondary assay 2; shares compounds with Cl transport mod; thallium flux FluoZin2 fluorescence; actives lie on both sides; F/F0 rise rate, 10–20 s post-thallium; normalized thallium flux at 10 µM; 3,700 compounds, 23% hits;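 active means thallium flux slope more than 3 SD above or below the plate's solvent-only control mean, mostly below; inconclusive means the two repeat wells disagreed; inactive means no significant shift from solvent-only controls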;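 further: raw slope with 0.1% DMSO as baseline and bumetanide as block control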
HEK counter1: thallium flux modulation in parental HEK cells, confirmation, counter-screen for KCC2 modulator project, cell-based, counterscreen 1 | thallium flux rate (normalised fluorescence) at 10 µM | HEK293 parental cells, thallium flux FluoZin2, ouabain; baseline-ratio fluorescence slope, 10–20 s after thallium | 3,700 compounds, 46% hits | AID 1716, 2009 | shares compounds with Cl transport mod;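 active means thallium flux rate significantly above the same plate's solvent-only control wells, beyond their mean plus 3 SD; inconclusive means the two replicate wells gave conflicting results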
KCC2 ouabain: KCC2 inhibitors and activators, ouabain retest, confirmation, HEK-KCC2 cells; raw Tl+ flux slope (below DMSO = inhibition, above = activation) at 10 µM; HEK293-KCC2, thallium flux FluoZin2 fluorescence; bidirectional: low = inhibitor, high = activator; shares compounds with Cl transport mod; AID 1717, 2009; 3,700 compounds, 48% hits;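 active means thallium flux slope beyond 3 SD from same-plate DMSO control mean in most replicates, usually higher, sometimes lower; inconclusive means repeat tests gave conflicting results; inactive means no significant difference from controls in most replicates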;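 further: slope of initial-normalized fluorescence between seconds 10 and 20 after thallium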
HEK293 Tl flux2: native HEK Tl+ uptake effects, second counter-screen – HEK cells, counterscreen 2, counter-screen for KCC2 modulator project, confirmation | shares compounds with Cl transport mod | HEK293 parental, thallium flux FluoZin-2 fluorescence slope | thallium flux slope at 10 µM | 3,700 compounds, 33% hits;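 active means thallium flux slope above the same plate's solvent-control mean plus 3 SD in both duplicate wells; inconclusive means duplicate wells that disagreed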;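 further: run without ouabain in cells lacking the KCC2 cotransporter; slope of fluorescence scaled to its starting value between 10 and 20 s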
Active calls of the source: *; ? = inconclusive; / = no result shown.

SMILES	Cl transport mod	PMI activator	ROMK mod	ABCB1 block	ABCG2 inh	PMI act satM6P	KCC2 secondary	KCC2 bumet counter	KCC2 sec2	HEK counter1	KCC2 ouabain	HEK293 Tl flux2
O=C(/C=C/c1ccc(F)cc1)NC(=S)N1CCN(Cc2ccccc2)CC1	40*	/	/	/	/	/	0.0063	0.042*	0.032	0.03*	0.031*	0.026*
Cc1ccc(C(=O)Nc2ccccc2C(=O)N2CCOCC2)cc1[N+](=O)[O-]	6.9*	0.9	/	1	15	1	0.0065	0.004	0.031	0.0072	0.018	0.0096
COc1ccc2oc(-c3ccc(C)c(NC(=O)c4ccc(N5CCOCC5)c([N+](=O)[O-])c4)c3)nc2c1	/	1	/	4	9	1	/	/	/	/	/	/
N#CCCN(CCC#N)S(=O)(=O)c1ccc(C(=O)Nc2nc(-c3ccccc3)c(C(=O)c3ccccc3)s2)cc1	-1.8	/	/	/	/	/	/	/	/	/	/	/
C/C(=N\NC(=S)NC1CCCCC1)c1cccs1	57*	0.8	/	1	33	0.9	0.0048	0.053*	0.043*	0.027*	0.048*	0.029*
Cc1sc2nnn(CC(=O)N3CCN(C(=O)c4ccco4)CC3)c(=O)c2c1C	1.1	/	-0.77	/	/	/	/	/	/	/	/	/
CCOC(=O)c1cc2c(nc1NC(=S)NCc1ccccc1)CCCC2	5.2*	0.9	/	0	13	1	0.0073	0.03*	0.039*	0.038*	0.063*	0.018*
COc1cccc(/C=N/NC(=O)c2c(C)nc3ccc(Br)cn23)c1O	-3.4*	1.1	/	0	0	1.3	0.0069	0.0043	0.028	0.0056	0.016*	0.0088
COc1ccc(CCn2c(=O)c3cccnc3n(Cc3ccc([N+](=O)[O-])cc3)c2=O)cc1OC	-2	1.1	0.84	18	14	1	/	/	/	/	/	/
CCCN(CCC)CCNC(=S)Nc1ccc2nc3n(c(=O)c2c1)CCCCC3	/	1	-1.1	0	4	0.9	/	/	/	/	/	/
O=C(Oc1cccc(NC2=NS(=O)(=O)c3ccccc32)c1)c1cccnc1	/	0.9	/	0	0	0.8	/	/	/	/	/	/
Cc1onc(-c2ccc(Cl)cc2)c1-c1ccnc(SCC(=O)Nc2cc(Cl)cc(Cl)c2)n1	0.097	/	-0.23	/	/	/	/	/	/	/	/	/
Cc1ccccc1-c1nnc(SCC(=O)Nc2cccc(C)c2C)o1	-4.8*	1.1	/	1	4	0.9	0.017	0.0042	0.028	0.0071	0.014	0.01
COc1cc(NC(=O)Cn2ncc(Cl)c(Cl)c2=O)c(C)cc1[N+](=O)[O-]	-5.1*	1	-1.9	2	3	1	0.0083	0.0054	0.033	0.0059*	0.017*	0.01
CCc1cc2ccc(OC)cc2nc1SCC(=O)N1CCN(C(=O)c2ccco2)CC1	-4.1*	/	/	/	/	/	0.0057	0.0039	0.024*	0.0052*	0.012*	0.0084*
Fc1ccc(NC(=S)Nc2nccs2)cc1	77*	1	-0.19	1	3	1	0.03*	0.064*	?	0.1*	0.083*	0.026*
O=[N+]([O-])c1ccc2[nH]c(O)c(N=NC(=S)NCC3CCCO3)c2c1 (centres undefined)	3.2	0.9	0.76	0	-3	0.9	/	/	/	/	/	/
O=C(NNc1cccc(Cl)n1)Nc1ccc(F)cc1	0.54	1	-0.99	-1	-2	1	/	/	/	/	/	/
Cc1nnc(SCC(=O)c2cc(C)n(-c3ccc4c(c3)OCO4)c2C)s1	-3.3*	0.8	/	1	17	0.7	?	0.0031*	0.032	?	0.022	0.0094
Cc1noc(C)c1CSCC(=O)OCC(=O)NC1CCCCC1	/	0.9	0.72	0	2	0.9	0.0068	?	0.03	0.0072	0.018	0.011
CCOC(=O)COc1ccc(Br)cc1/C=C\c1[nH]c(=O)[nH]c(=O)c1[N+](=O)[O-]	0.37	1	-1.2	0	-4	0.8	/	/	/	/	/	/
Cc1ccc(/C=N/NC(=O)c2ccc(Br)o2)s1	5.3*	1.1	0.61	1	5	1	0.0091	0.0092*	0.033	?	0.021	0.012
O=C(C[n+]1ccn(CCCNP2(=O)C=C(c3ccccc3)OC(c3ccccc3)=C2)c1)c1cccs1	0.52	1.2	-1.5	0	1	1.1	/	/	/	/	/	/
COC(=O)C1C(=O)C2=C(CC1C)NC(C)=C(C(=O)OCc1ccc(OC)cc1)C2c1ccc(C)o1 (centres undefined)	0.077	0.8	/	3	27	0.9	/	/	/	/	/	/
